Reference: ChEMBL document CHEMBL4725345, “DFG-1 Residue Controls Inhibitor Binding Mode and Affinity, Providing a Basis for Rational Design of Kinase Inhibitor Selectivity” (J Med Chem, 2020)

What was measured:
[1] = biological target: T1, Serine/threonine-protein kinase haspin (Homo sapiens) (UniProt Q8TF76); test: Binding affinity to haspin (unknown origin) assessed as change in melting temperature at 10 uM incubated for 10 mins using SYPRO orange dye by RT-PCR-based fluorescence assay
T1 sequence (whole entry): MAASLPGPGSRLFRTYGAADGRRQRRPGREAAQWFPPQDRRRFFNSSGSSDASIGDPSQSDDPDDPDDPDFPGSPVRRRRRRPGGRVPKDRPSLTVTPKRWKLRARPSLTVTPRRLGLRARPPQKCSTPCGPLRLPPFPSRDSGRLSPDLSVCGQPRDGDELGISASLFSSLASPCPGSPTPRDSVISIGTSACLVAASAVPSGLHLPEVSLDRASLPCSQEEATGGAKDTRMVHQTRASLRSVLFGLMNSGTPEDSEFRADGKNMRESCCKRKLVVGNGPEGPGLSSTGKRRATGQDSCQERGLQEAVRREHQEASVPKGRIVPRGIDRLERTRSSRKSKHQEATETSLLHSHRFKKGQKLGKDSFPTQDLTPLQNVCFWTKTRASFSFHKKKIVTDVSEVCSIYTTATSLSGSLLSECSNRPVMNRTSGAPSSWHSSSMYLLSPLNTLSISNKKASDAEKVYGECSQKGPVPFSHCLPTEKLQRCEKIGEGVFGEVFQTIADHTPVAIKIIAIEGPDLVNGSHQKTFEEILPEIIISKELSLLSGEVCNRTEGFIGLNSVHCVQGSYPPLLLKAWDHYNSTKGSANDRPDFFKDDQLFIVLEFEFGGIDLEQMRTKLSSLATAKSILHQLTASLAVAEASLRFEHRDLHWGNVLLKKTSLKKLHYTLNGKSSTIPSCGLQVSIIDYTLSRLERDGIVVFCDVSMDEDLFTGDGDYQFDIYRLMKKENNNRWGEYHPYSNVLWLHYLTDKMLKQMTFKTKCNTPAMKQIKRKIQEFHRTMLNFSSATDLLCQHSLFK
Procedure, shortened: (§1)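 Recombinant kinase domain at 2 μM in 10 mM HEPES pH 7.5, 500 mM NaCl, mixed with 10 μM inhibitor for 10 min at room temperature; SYPRO orange added at 1:1000; temperature-dependent unfolding fluorescence read on a real-time PCR instrument; Tm shift derived by a previously described method.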

[2] = biological target: Tyrosine-protein kinase Fes/Fps (Homo sapiens) (UniProt P07332); test: Binding affinity to FES (unknown origin) assessed as change in melting temperature at 10 uM incubated for 10 mins using SYPRO orange dye by RT-PCR-based fluorescence assay; procedure, shortened: as §1
[3] = biological target: Casein kinase II subunit alpha' (Homo sapiens) (UniProt P19784); test: Binding affinity to CK2A2 (unknown origin) assessed as change in melting temperature at 10 uM incubated for 10 mins using SYPRO orange dye by RT-PCR-based fluorescence assay; procedure, shortened: as §1
[4] = biological target: Serine/threonine-protein kinase 17A (Homo sapiens) (UniProt Q9UEE5); test: Binding affinity to DRAK1 (unknown origin) assessed as change in melting temperature at 10 uM incubated for 10 mins using SYPRO orange dye by RT-PCR-based fluorescence assay; procedure, shortened: as §1
[5] = biological target: Serine/threonine-protein kinase 33 (Homo sapiens) (UniProt Q9BYT3); test: Binding affinity to STK33 (unknown origin) assessed as change in melting temperature at 10 uM incubated for 10 mins using SYPRO orange dye by RT-PCR-based fluorescence assay; procedure, shortened: as §1
[6] = biological target: cAMP-dependent protein kinase catalytic subunit PRKX (Homo sapiens) (UniProt P51817); test: Binding affinity to PRKX (unknown origin) assessed as change in melting temperature at 10 uM incubated for 10 mins using SYPRO orange dye by RT-PCR-based fluorescence assay; procedure, shortened: as §1
Sequence of cAMP-dependent protein kinase catalytic subunit PRKX (Homo sapiens) (P51817 whole entry): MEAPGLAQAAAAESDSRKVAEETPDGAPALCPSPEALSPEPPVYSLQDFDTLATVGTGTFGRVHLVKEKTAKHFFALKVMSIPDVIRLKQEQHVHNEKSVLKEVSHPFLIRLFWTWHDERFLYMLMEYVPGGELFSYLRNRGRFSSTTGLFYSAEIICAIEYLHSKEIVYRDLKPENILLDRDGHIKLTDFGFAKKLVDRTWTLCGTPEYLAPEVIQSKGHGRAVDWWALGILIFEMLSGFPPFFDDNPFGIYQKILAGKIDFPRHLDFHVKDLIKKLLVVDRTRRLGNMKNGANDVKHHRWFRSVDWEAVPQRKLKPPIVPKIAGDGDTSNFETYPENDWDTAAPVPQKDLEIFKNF

[7] = biological target: T2, Dual specificity protein kinase CLK1 (Homo sapiens, UniProt P49759); test: Inhibition of full length wild type CLK1 (unknown origin) expressed in HEK293 cells incubated for 2 hrs followed by NanoBRET NanoGlo Substrate addition by NanoBRET assay; assay type: cell-based
Target sequence in this assay (P49759 whole entry): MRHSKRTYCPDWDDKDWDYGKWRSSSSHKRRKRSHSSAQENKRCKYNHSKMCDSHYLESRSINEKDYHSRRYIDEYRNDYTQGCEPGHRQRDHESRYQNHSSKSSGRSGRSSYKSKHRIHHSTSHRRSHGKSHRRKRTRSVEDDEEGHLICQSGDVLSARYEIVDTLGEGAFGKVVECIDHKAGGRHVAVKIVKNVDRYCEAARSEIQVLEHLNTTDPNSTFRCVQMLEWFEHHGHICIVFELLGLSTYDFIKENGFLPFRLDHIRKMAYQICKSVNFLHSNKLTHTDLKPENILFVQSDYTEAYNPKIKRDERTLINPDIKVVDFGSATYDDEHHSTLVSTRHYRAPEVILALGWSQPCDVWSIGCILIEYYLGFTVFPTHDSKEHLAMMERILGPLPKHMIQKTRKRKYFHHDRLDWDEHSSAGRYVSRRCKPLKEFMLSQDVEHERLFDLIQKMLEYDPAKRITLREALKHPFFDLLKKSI

[8] = Inhibition of CLK1 V324A mutant (unknown origin) expressed in HEK293 cells incubated for 2 hrs followed by NanoBRET NanoGlo Substrate addition by NanoBRET assay; assay type: cell-based, Homo sapiens
Homo sapiens [9] = organism: Homo sapiens; test: Selectivity ratio of Ki for CLK1 V324A mutant (unknown origin) expressed in HEK293 cells to Ki for wild type CLK1 (unknown origin); assay type: cell-based
Procedure, shortened: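 Full-length CLK1 wild type and V324A, NanoLuc-fused (N-terminal for WT, C-terminal for mutant), transfected into HEK293T cells and expressed for 20 h at 37 °C, 5% CO2. Cells in Opti-MEM were incubated 2 h with serially varied inhibitor plus 1 μM Tracer K5. BRET was read at 450/610 nm, and mBU was fitted to give IC50. […] Biological duplicates; mutant/WT Ki ratio.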

[10] = biological target: T3, Dual specificity protein kinase CLK3 (Homo sapiens, UniProt P49761); test: Inhibition of recombinant CLK3 (unknown origin) using Ac-ERMRPRKRQGSVdP(Sox)G-NH2 as substrate after 5 mins by Omnia Kinase Assay
Target sequence in this assay (P49761 whole entry): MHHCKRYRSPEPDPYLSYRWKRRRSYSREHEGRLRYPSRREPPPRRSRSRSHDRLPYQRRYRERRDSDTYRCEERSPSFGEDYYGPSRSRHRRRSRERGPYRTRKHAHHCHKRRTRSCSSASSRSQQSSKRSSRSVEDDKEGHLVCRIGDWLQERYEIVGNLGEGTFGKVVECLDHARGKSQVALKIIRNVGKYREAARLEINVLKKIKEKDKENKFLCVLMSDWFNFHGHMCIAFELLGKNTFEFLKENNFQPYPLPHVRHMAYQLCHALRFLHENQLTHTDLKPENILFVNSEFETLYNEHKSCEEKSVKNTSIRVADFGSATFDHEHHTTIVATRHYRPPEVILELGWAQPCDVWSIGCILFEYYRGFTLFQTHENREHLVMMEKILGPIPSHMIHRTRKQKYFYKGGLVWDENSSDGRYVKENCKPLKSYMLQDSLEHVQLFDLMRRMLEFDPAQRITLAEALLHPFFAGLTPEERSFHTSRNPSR

[11] = Inhibition of recombinant CLK3 A319V mutant (unknown origin) using Ac-ERMRPRKRQGSVdP(Sox)G-NH2 as substrate after 5 mins by Omnia Kinase Assay; parameters: species or system Homo sapiens
[12] = biological target: T4, Dual specificity protein kinase CLK4 (Homo sapiens, UniProt Q9HAZ1); conditions: dose 10.0 µM, time 10.0 min
Target sequence in this assay (Q9HAZ1 whole entry, looked up): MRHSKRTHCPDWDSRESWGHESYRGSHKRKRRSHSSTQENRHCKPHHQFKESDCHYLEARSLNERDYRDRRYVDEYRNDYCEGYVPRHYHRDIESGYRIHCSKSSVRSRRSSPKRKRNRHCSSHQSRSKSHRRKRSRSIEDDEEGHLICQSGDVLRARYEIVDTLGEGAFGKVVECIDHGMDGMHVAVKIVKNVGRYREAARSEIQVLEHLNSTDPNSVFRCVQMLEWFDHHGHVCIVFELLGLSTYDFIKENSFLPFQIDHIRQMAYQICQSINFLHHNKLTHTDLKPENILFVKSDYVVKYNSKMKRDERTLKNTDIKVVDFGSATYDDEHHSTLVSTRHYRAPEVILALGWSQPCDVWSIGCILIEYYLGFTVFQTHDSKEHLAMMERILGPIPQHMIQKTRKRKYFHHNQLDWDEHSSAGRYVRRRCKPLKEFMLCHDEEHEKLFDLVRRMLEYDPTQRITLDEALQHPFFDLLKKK

[13] = biological target: Dual specificity protein kinase CLK2 (Homo sapiens) (UniProt P49760); conditions: dose 10.0 µM, time 10.0 min
Sequence of Dual specificity protein kinase CLK2 (Homo sapiens) (P49760 whole entry, looked up): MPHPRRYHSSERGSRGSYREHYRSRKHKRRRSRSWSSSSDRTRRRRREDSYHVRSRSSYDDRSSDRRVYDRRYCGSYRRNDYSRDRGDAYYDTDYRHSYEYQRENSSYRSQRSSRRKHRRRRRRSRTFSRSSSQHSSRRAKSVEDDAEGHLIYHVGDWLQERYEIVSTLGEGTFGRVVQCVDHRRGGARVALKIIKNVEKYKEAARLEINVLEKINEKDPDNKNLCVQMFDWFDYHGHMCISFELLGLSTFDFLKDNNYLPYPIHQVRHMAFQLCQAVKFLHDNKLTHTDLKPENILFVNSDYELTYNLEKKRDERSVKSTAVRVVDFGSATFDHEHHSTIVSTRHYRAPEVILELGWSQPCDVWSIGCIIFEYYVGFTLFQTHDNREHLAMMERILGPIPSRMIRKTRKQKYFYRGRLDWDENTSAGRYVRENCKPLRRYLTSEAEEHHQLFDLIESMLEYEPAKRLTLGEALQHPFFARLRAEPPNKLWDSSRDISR

[14] = biological target: cGMP-dependent protein kinase 1 (Homo sapiens) (UniProt Q13976); conditions: dose 10.0 µM, time 10.0 min
[15] = biological target: T3, Dual specificity protein kinase CLK3; conditions: dose 10.0 µM, time 10.0 min
Target sequence in this assay (P49761 whole entry, looked up): as the sequence (P49761 whole entry) above

Homo sapiens [16] = organism: Homo sapiens; test: Binding affinity to CLK1 V324A mutant (unknown origin) assessed as change in melting temperature at 10 uM incubated for 10 mins using SYPRO orange dye by RT-PCR-based fluorescence assay; procedure, shortened: as §1
Homo sapiens [17] = organism: Homo sapiens; test: Binding affinity to CLK3 A319V mutant (unknown origin) assessed as change in melting temperature at 10 uM incubated for 10 mins using SYPRO orange dye by RT-PCR-based fluorescence assay; procedure, shortened: as §1
[18] = biological target: T2, Dual specificity protein kinase CLK1; conditions: dose 10.0 µM, time 10.0 min
Target sequence in this assay (P49759 whole entry, looked up): as the sequence (P49759 whole entry) above

[19] = biological target: Serine/threonine-protein kinase pim-3 (Homo sapiens) (UniProt Q86V86); test: Binding affinity to PIM3 (unknown origin) assessed as change in melting temperature at 10 uM incubated for 10 mins using SYPRO orange dye by RT-PCR-based fluorescence assay; procedure, shortened: as §1
[20] = biological target: T5, Dual specificity tyrosine-phosphorylation-regulated kinase 2 (Homo sapiens) (UniProt Q92630); test: Binding affinity to DYRK2 (unknown origin) assessed as change in melting temperature at 10 uM incubated for 10 mins using SYPRO orange dye by RT-PCR-based fluorescence assay; procedure, shortened: as §1
T5 sequence (whole entry): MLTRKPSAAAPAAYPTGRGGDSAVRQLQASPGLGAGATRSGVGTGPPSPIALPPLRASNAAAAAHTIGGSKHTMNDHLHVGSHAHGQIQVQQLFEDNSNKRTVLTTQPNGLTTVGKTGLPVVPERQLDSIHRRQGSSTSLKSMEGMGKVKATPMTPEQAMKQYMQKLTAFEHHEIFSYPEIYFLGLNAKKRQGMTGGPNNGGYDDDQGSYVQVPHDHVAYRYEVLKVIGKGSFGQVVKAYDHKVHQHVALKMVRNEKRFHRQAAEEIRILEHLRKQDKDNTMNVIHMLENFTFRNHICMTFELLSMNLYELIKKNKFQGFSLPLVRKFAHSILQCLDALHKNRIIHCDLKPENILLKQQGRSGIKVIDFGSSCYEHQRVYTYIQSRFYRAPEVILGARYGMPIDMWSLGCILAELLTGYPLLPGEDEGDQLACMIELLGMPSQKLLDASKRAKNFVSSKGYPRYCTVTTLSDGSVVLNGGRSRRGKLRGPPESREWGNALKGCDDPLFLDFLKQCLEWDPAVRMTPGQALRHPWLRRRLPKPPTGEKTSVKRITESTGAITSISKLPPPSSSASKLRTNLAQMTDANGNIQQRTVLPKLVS

[21] = biological target: Serine/threonine-protein kinase 17B (Homo sapiens) (UniProt O94768); test: Binding affinity to DRAK2 (unknown origin) assessed as change in melting temperature at 10 uM incubated for 10 mins using SYPRO orange dye by RT-PCR-based fluorescence assay; procedure, shortened: as §1
[22] = biological target: Serine/threonine-protein kinase pim-1 (Homo sapiens) (UniProt P11309); test: Binding affinity to PIM1 (unknown origin) assessed as change in melting temperature at 10 uM incubated for 10 mins using SYPRO orange dye by RT-PCR-based fluorescence assay
Sequence of Serine/threonine-protein kinase pim-1 (Homo sapiens) (P11309 whole entry, looked up, canonical isoform): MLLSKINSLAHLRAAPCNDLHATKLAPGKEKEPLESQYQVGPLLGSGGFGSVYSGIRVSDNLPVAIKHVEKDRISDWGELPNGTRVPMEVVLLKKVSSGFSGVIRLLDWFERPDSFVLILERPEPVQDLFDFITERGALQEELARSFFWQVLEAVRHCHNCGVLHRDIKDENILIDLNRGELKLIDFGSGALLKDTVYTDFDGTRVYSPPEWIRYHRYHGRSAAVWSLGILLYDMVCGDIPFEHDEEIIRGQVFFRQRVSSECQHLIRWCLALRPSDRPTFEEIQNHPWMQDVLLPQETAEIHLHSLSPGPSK

[23] = biological target: Casein kinase I isoform epsilon (Homo sapiens) (UniProt P49674); test: Binding affinity to CSNK1E (unknown origin) assessed as change in melting temperature at 10 uM incubated for 10 mins using SYPRO orange dye by RT-PCR-based fluorescence assay; procedure, shortened: as §1
[24] = biological target: T6, Dual specificity tyrosine-phosphorylation-regulated kinase 1A (Homo sapiens, UniProt Q13627); conditions: dose 10.0 µM, time 10.0 min
[25] = biological target: High affinity nerve growth factor receptor (Homo sapiens) (UniProt P04629); test: Inhibition of human TrkA assessed as residual activity at 1 uM relative to control
Sequence of High affinity nerve growth factor receptor (Homo sapiens) (P04629 33-796 limits assumed): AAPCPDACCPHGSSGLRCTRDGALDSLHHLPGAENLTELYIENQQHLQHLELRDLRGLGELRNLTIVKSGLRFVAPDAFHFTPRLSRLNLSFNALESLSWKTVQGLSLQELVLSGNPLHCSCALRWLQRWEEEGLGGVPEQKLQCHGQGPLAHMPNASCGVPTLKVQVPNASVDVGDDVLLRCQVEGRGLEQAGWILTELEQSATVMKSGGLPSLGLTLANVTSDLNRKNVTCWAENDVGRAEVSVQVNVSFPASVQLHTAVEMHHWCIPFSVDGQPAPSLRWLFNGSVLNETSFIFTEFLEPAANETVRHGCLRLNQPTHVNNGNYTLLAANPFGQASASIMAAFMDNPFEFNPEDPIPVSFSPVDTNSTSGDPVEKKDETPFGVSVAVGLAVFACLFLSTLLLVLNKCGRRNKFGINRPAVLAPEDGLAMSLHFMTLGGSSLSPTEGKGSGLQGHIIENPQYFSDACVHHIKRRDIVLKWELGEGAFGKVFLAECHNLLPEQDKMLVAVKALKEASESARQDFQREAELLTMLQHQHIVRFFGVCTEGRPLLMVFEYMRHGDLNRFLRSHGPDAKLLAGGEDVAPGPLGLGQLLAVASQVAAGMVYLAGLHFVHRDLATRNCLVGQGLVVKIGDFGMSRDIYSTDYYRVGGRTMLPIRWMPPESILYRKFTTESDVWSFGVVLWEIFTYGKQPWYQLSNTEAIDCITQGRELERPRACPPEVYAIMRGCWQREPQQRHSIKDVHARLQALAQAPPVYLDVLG

[26] = biological target: Glycogen synthase kinase-3 beta (Homo sapiens) (UniProt P49841); test: Inhibition of human GSK3B assessed as residual activity at 1 uM relative to control
[27] = biological target: T1, Serine/threonine-protein kinase haspin (Homo sapiens); test: Inhibition of human Haspin assessed as residual activity at 1 uM relative to control
[28] = biological target: Interleukin-1 receptor-associated kinase 4 (Homo sapiens) (UniProt Q9NWZ3); test: Inhibition of human IRAK4 assessed as residual activity at 1 uM relative to control
[29] = biological target: T4, Dual specificity protein kinase CLK4; test: Inhibition of human CLK4 by radiometric assay
[30] = biological target: T6, Dual specificity tyrosine-phosphorylation-regulated kinase 1A; test: Inhibition of DYRK1A (unknown origin) by radiometric assay
[31] = biological target: Dual specificity tyrosine-phosphorylation-regulated kinase 2 (Homo sapiens, UniProt Q92630); test: Inhibition of human DYRK2 by radiometric assay
[32] = biological target: Homeodomain-interacting protein kinase 1 (Homo sapiens, UniProt Q86Z02); test: Inhibition of human HIPK1 by radiometric assay
[33] = biological target: Homeodomain-interacting protein kinase 2 (Homo sapiens, UniProt Q9H2X6); test: Inhibition of human HIPK2 by radiometric assay
Sequence of Homeodomain-interacting protein kinase 2 (Q9H2X6 whole entry): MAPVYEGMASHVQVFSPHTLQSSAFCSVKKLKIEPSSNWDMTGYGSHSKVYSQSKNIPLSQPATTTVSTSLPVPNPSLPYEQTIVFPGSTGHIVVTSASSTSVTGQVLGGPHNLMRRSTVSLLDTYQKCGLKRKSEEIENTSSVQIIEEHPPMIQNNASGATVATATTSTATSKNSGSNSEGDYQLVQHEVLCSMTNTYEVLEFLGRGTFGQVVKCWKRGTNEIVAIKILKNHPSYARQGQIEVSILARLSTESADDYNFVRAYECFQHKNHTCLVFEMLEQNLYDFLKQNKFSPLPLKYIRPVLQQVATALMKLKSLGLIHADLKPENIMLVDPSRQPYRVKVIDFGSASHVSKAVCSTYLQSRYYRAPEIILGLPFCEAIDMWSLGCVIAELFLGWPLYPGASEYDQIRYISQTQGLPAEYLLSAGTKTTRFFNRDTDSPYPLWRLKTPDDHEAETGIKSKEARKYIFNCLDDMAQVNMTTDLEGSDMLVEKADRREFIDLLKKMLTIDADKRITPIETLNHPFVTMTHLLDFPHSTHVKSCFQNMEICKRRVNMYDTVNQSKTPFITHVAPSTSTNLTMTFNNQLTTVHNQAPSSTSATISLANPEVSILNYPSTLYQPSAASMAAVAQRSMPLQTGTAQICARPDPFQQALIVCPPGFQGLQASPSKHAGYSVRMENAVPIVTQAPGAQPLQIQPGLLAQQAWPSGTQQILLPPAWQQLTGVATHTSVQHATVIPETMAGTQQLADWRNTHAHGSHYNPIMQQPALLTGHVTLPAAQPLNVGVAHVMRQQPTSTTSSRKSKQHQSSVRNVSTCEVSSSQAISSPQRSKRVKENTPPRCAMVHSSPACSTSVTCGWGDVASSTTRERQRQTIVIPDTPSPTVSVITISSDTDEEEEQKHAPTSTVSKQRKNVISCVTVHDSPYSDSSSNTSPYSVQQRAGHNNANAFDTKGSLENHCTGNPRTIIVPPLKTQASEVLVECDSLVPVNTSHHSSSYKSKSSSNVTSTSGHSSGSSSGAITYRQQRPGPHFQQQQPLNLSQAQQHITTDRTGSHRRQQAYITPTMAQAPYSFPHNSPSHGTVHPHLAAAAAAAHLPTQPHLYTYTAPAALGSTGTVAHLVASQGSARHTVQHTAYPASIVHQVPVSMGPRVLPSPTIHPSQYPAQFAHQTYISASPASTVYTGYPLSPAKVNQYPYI

[34] = biological target: Homeodomain-interacting protein kinase 3 (Homo sapiens, UniProt Q9H422); test: Inhibition of human HIPK3 by radiometric assay

Question: Which results are given for `Cn1c2c(c3ccc(Cl)c(Cl)c31)C(C#N)C1(CCNCC1)NC2=O` (stereo unspecified)?
Answer: ΔTm [1]: > 4 °C; ΔTm [2]: > 4 °C; ΔTm [3]: > 4 °C; ΔTm [4]: > 4 °C; ΔTm [5]: > 4 °C; ΔTm [6]: > 4 °C; Ki [7]: 140 nM; Ki [8]: 2810 nM; Ratio Ki (Homo sapiens [9]): 20.6; Ki [10]: 26900 nM; Ki [11]: 850 nM; ΔTm [12]: > 4 °C; ΔTm [13]: 3.5 °C; ΔTm [14]: > 6 °C; ΔTm [15]: 1.4 °C

Question: For `CCOc1ccc2c(-c3ccnc(Nc4cc(OC)cc(C(F)(F)F)c4)n3)cnn2n1`, which Ratio Ki (Homo sapiens [9]) is on record?
Answer: 9

Question: And the ΔTm (Homo sapiens [16])?
Answer: 2.5 °C

Question: What about the ΔTm (Homo sapiens [17]) of the same compound?
Answer: 5.5 °C

Question: What about the ΔTm [12] of the same compound?
Answer: 9 °C

Question: And the ΔTm [18]?
Answer: 9 °C

Question: What about the ΔTm [13] of the same compound?
Answer: 8.4 °C

Question: What about the ΔTm [15] of the same compound?
Answer: 2 °C

Question: With `Nc1nccc(-c2ccc3noc(-c4ccc(Cl)cc4)c3c2)n1` as the compound, how does the ΔTm [19] read?
Answer: > 4 °C

Question: And the ΔTm [20]?
Answer: > 6 °C

Question: And the ΔTm [21]?
Answer: > 6 °C

Question: And the ΔTm [18]?
Answer: > 6 °C

Question: What about the ΔTm [13] of the same compound?
Answer: > 6 °C

Question: With `O=C1NCc2ccc3c(-c4cccc(Cl)c4)c[nH]c3c21` as the compound, how does the ΔTm [12] read?
Answer: 10.1 °C

Question: And the ΔTm [18]?
Answer: 9.8 °C

Question: And the ΔTm [13]?
Answer: 4.9 °C

Question: What about the ΔTm [15] of the same compound?
Answer: 2.3 °C

Question: What does the source list for `CCN1/C(=C\C(C)=O)Sc2ccc(OC)cc21`?
Answer: ΔTm [22]: > 4 °C; ΔTm [19]: > 4 °C; ΔTm [20]: > 6 °C; ΔTm [23]: > 4 °C; Ki [11]: 320 nM; ΔTm [12]: > 6 °C; ΔTm [18]: > 6 °C; ΔTm [13]: > 4 °C; ΔTm [24]: > 6 °C; ΔTm [15]: 3 °C

Question: Which results are given for `COC(=N)c1nc2ccc3ncnc(Nc4ccc(OC)cc4F)c3c2s1`?
Answer: ΔTm (Homo sapiens [16]): 3.8 °C; ΔTm (Homo sapiens [17]): 9.2 °C; ΔTm [12]: 9.6 °C; ΔTm [18]: 10.3 °C; ΔTm [13]: 7 °C; ΔTm [15]: 3.4 °C

Question: Which Ratio Ki (Homo sapiens [9]) does the source give for `CCOC(=O)c1c(/C(C#N)=C/N)c2ccc(Cl)c(Cl)c2n1C` here?
Answer: 9

Question: With `Cn1cc(-c2ccc3occ(-c4cccc(Oc5ccccc5)c4)c3n2)cn1` as the compound, how does the ΔTm [18] read?
Answer: 12.3 °C

Question: What about the ΔTm [13] of the same compound?
Answer: 8.3 °C

Question: And the ΔTm [15]?
Answer: 4.8 °C

Question: What does the source list for `Cn1cc(-c2ccc3occ(-c4cccc(-c5ccncc5)c4)c3n2)cn1`?
Answer: Activity [25]: < 50%; Activity [26]: < 50%; Activity [27]: < 50%; Activity [28]: < 50%; IC50 [29]: 12 nM; IC50 [30]: 213 nM; IC50 [31]: 1310 nM; IC50 [32]: 187 nM; IC50 [33]: 29 nM; IC50 [34]: 159 nM
